{"data": "Assay results pooled from the literature", "target": "Citron Rho-interacting kinase (CIT, Homo sapiens, UniProt O14578)", "note": "Protocols differ between the studies behind these lines."}
{"Structure (SMILES)": "Cc1ccc(NC(=O)c2ccnc(C(F)(F)F)c2)cc1-c1cc(OCCO)nc(N2CCOCC2)c1", "read-out": "binding", "technique": "competition with immobilised ligand", "tested at": "1 µM", "quantity": "remaining binding", "value": "96%"}
{"Structure (SMILES)": "CO[C@@H]1[C@H](N(C)C(=O)c2ccccc2)C[C@H]2O[C@]1(C)n1c3ccccc3c3c4c(c5c6ccccc6n2c5c31)C(=O)NC4", "read-out": "enzyme activity", "mode": "inhibitor", "tested at": "1 µM", "quantity": "inhibition", "value": "0%"}
{"Structure (SMILES)": "CC(C)S(=O)(=O)c1ccc2nccc(Nc3ccc4sc(C5CCCC5)nc4c3)c2c1", "read-out": "enzyme activity", "mode": "inhibitor", "tested at": "1 µM", "quantity": "activity vs control", "value": "113%"}
{"Structure (SMILES)": "CCCCC(=O)Nc1ccc(-c2ccc3ncn(CCC)c(=O)c3c2)cn1", "read-out": "binding", "technique": "competition with immobilised ligand", "tested at": "0.5 µM", "quantity": "remaining binding", "value": "83%"}
{"Structure (SMILES)": "CN1CCN(C(=O)c2ccc(NC(=O)Nc3ccc(N(C)c4ccnc(Nc5ccc(CS(C)(=O)=O)cc5)n4)cc3)cc2)CC1", "read-out": "binding", "technique": "competition with immobilised ligand", "tested at": "1 µM", "quantity": "remaining binding", "value": "79%"}
{"Structure (SMILES)": "C1=C/COCc2cc(ccc2OCCN2CCCC2)Nc2nccc(n2)-c2cccc(c2)COC/1", "read-out": "cell-free assay", "tested at": "0.1 µM", "quantity": "remaining signal", "value": "72%"}
{"Structure (SMILES)": "COc1ccc2oc(-c3ccc4nc(N)oc4c3)c/c(=N\\c3ccccc3NC(=O)CCN)c2c1", "read-out": "binding", "tested at": "1 µM", "quantity": "remaining binding", "value": "92%"}
{"Structure (SMILES)": "CC#CC(=O)N1CCC[C@H]1c1nc(-c2ccc(C(=O)Nc3ccccn3)cc2)c2c(N)nccn12", "read-out": "enzyme activity", "mode": "inhibitor", "tested at": "1 µM", "quantity": "inhibition", "value": "1%"}
